ChEMBL document CHEMBL4706687, “Synthesis and Pharmacological Evaluation of Novel Non-nucleotide Purine Derivatives as P2X7 Antagonists for the Treatment of Neuroinflammation” (J Med Chem, 2021)
Active and inactive are the calls of the source. The calls are words filed in the database; no cut-off is given here.

Key:
[1] = target: T1, P2X purinoceptor 7 (Homo sapiens) (UniProt Q99572); test: Antagonist activity at human P2X7 receptor expressed in HEK293 cells assessed as reduction in benzoyl-ATP-induced YO-PRO-1 dye uptake at 10 uM pre-incubated for 20 mins before YO-PRO-1 addition and measured after 25 mins by fluorescence plate reader analysis relative to control; type: cell-based; conditions: time 45.0 min
T1 sequence (whole entry): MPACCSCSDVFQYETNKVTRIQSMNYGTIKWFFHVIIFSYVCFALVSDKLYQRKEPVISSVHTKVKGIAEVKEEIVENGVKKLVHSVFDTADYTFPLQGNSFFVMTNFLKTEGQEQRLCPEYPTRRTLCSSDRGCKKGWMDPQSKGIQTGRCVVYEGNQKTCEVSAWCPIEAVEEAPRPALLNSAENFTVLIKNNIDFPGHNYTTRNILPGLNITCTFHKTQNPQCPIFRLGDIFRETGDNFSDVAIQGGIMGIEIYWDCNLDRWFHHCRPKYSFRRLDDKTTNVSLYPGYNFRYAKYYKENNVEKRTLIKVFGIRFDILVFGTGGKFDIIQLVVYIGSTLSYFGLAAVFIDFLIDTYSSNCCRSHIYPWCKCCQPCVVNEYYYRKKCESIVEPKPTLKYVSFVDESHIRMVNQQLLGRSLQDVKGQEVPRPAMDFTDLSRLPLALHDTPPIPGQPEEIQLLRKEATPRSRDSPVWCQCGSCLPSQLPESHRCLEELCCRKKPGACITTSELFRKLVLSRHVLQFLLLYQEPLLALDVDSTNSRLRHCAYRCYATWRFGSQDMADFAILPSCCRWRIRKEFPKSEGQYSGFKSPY
How it was run: (§1)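 Stably transfected hP2X7-HEK293 cells, 48 h after seeding, in Mg²⁺-free Krebs-HEPES (0.2 mM CaCl₂, pH 7.4). Compound preincubation 20 min, then YO-PRO-1 2 μM, then BzATP 30 μM. Fluorescence at 485/520 nm read for 25 min. Each well normalized to Fmax (0.5% Triton X-100) and Fmin (2 M MnCl₂): F = (Fx − F0)/(Fmax − Fmin). Triplicates from three cultures. IC50 is the concentration halving BzATP-induced uptake.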

[2] = target: T1, P2X purinoceptor 7 (Homo sapiens); test: Antagonist activity at human P2X7 receptor expressed in Xenopus laevis oocytes assessed as reduction in ATP-induced channel currents at 100 uM by TEVC electrophysiology assay relative to control; type: cell-based; conditions: Oocyte
How it was run: (§2)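 Oocytes injected with 50 nL His-tagged hP2X7 cRNA (0.5 mg/mL), kept 1–2 days at 16–18 °C. Recorded in low divalent-cation solution (90 mM NaCl, 0.5 mM CaCl₂, 5 mM HEPES) at −70 mV. ATP 300 μM for 2 s after 3 min static compound incubation. Current normalized to control amplitude. Triplicates from three oocytes, two frogs.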

P2X purinoceptor 7 = target: T2, P2X purinoceptor 7 (Homo sapiens, UniProt Q99572); test: Antagonist activity at human P2X7 receptor expressed in HEK293 cells assessed as reduction in benzoyl-ATP-induced YO-PRO-1 dye uptake pre-incubated for 20 mins before YO-PRO-1 addition and measured after 25 mins by fluorescence plate reader analysis relative to control; type: cell-based; how it was run: as §1
T2 sequence (Q99572 whole entry): T1 sequence (whole entry)

[3] = target: T1, P2X purinoceptor 7 (Homo sapiens); test: Antagonist activity at human P2X7 receptor expressed in HEK293 cells assessed as reduction in benzoyl-ATP-induced YO-PRO-1 dye uptake at 1 uM pre-incubated for 20 mins before YO-PRO-1 addition and measured after 25 mins by fluorescence plate reader analysis relative to control; type: cell-based; conditions: filed as antagonist, time 45.0 min; how it was run: as §1
[4] = target: T1, P2X purinoceptor 7 (Homo sapiens); test: Antagonist activity at human P2X7 receptor expressed in Xenopus laevis oocytes assessed as reduction in ATP-induced channel currents at 1 uM by TEVC electrophysiology assay relative to control; type: cell-based; conditions: Oocyte, filed as antagonist; how it was run: as §2
[5] = target: T1, P2X purinoceptor 7 (Homo sapiens); test: Antagonist activity at human P2X7 receptor expressed in HEK293 cells assessed as reduction in benzoyl-ATP-induced intracellular Ca2+ level by Fura-2 dye based fluorescence assay; type: cell-based; conditions: filed as antagonist
How it was run: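 hP2X7-HEK293 cells 24–48 h after seeding, loaded with Fura-2-AM 8 μM for 1 h, then washed in Mg²⁺-free Tyrode (2 mM CaCl₂, pH 7.4) for 15–30 min with compound present. Excitation 340/380 nm, emission 520 nm. Basal recording, then BzATP injected (100 μM final). [Ca²⁺]c from Grynkiewicz equation. Blockade as percent of BzATP peak in Tyrode-only wells; triplicates.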

Peritoneal macrophage = test: Inhibition of Il-1beta production in LPS-stimulated C57BL/6 mouse peritoneal macrophages pre-incubated for 15 mins followed by ATP addition for 30 mins by ELISA method; type: functional, tissue-based; conditions: time 45.0 min
How it was run: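 Thioglycolate-elicited peritoneal macrophages from 6–8-week male C57BL/6 mice, 3 × 10⁵ cells/well. Primed 4 h with LPS 1 μg/mL (E. coli 026:B6), then serum-free DMEM with compound for 15 min, then ATP for 30 min. Supernatant IL-1β measured by ELISA, expressed as percent of ATP-only control. Triplicates from three mice.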

inhibition [1] | inhibition [2] | Compound | other results
 | 2% | O=S(=O)(c1ccccc1Cl)n1cnc2c(Cl)nc(Cl)nc21 | inhibition ([1]; filed as antagonist): 46%; IC50 (P2X purinoceptor 7): 10.2 µM
7% | 1% | Cn1c(=O)c2c(ncn2S(=O)(=O)c2ccc(F)cc2F)n(C)c1=O | 
10% | inactive | Cn1c(=O)c2c(ncn2S(=O)(=O)c2ccc(F)cc2)n(C)c1=O | 
25% | 14% | COc1ncnc2c1ncn2CC(=O)c1ccc(Cl)cc1Cl | 
14% | 6% | O=C(Cn1cnc2c(I)nc(Cl)nc21)c1ccc(Cl)cc1Cl | 
 | 11% | O=C(Cn1cnc2c(Cl)ncnc21)c1ccc(Cl)cc1 | inhibition ([1]; filed as antagonist): 55%; IC50 (P2X purinoceptor 7): 10 µM
27% | 24% | O=C(Cn1cnc2c(Cl)nc(F)nc21)c1ccc(Cl)cc1Cl | 
16% | 9% | Cn1cnc2c(=O)n(Cc3ccccc3Cl)c(Cl)nc21 | 
17% | 9% | O=S(=O)(c1ccccc1Cl)n1cnc2c(Cl)ncnc21 | 
4% | 2% | CNc1nc(Cl)nc2c1ncn2S(=O)(=O)c1ccccc1Cl | 
inactive | 8% | COc1ncnc2c1ncn2S(=O)(=O)c1ccccc1Cl | 
20% | inactive | Cn1c(=O)c2c(ncn2S(=O)(=O)c2ccc(F)cc2Cl)n(C)c1=O | 
4% | 6% | Nc1nc(Cl)c2ncn(CC(=O)c3ccc(Cl)cc3Cl)c2n1 | 

Further lines, the compound ahead of its results:

Compound | inhibition [1] | inhibition [2] | other results
Cn1c(=O)c2c(ncn2S(=O)(=O)c2ccc(Cl)cc2Cl)n(C)c1=O | 7% | 9% | 
Nc1nc(Cl)c2ncn(S(=O)(=O)c3ccccc3Cl)c2n1 | 9% | inactive | 
O=C(Cn1cnc2c(Cl)nc(Cl)nc21)c1ccc(Cl)cc1Cl |  | 24% | inhibition ([1]; filed as antagonist): 41%; IC50 (P2X purinoceptor 7): 13 µM
Cn1cnc2c1c(=O)n(CC(=O)c1ccc(Cl)cc1Cl)c(=O)n2C | inactive | 2% | 
COc1ncnc2c1ncn2C(=O)c1ccccc1Cl | 1% | 0% | 
Cn1c(=O)c2c(ncn2S(=O)(=O)c2ccc(C(F)(F)F)cc2Cl)n(C)c1=O | 5% | inactive | 
CNc1nc(Cl)nc2c1ncn2CC(=O)c1ccc(Cl)cc1Cl | 2% | 5% | 
O=C(NCC1(N2CCN(c3ccccc3)CC2)CCOCC1)c1cccnc1Sc1ccccc1 |  |  | inhibition [3]: 56%; inhibition [4]: 49%
Cc1cc(F)ccc1S(=O)(=O)n1cnc2c1c(=O)n(C)c(=O)n2C | 23% | inactive | 
O=C(Cn1cnc2c(Cl)ncnc21)c1ccc(F)cc1 | 34% | 7% | 
O=C(Cn1cnc2c(-c3ccccc3)ncnc21)c1ccc(Cl)cc1Cl |  | 11% | inhibition ([1]; filed as antagonist): 62%; IC50 (P2X purinoceptor 7): 6 µM; inhibition [5]: Active
Cn1cnc2c1c(=O)n(C(=O)c1ccccc1Cl)c(=O)n2C | 5% | 5% | 
Cn1c(=O)c2c(ncn2S(=O)(=O)c2ccccc2Cl)n(C)c1=O |  | 28% | inhibition ([1]; filed as antagonist): 52%; IC50 (P2X purinoceptor 7): 10 µM; inhibition (Peritoneal macrophage): Dose-dependent effect
O=C(c1ccccc1Cl)n1cnc2c(Cl)ncnc21 | 7% | 5% | 
O=C(CCn1cnc2c(Cl)ncnc21)c1ccc(Cl)cc1Cl | 19% | 6% | 
Cn1c(=O)c2c(ncn2S(=O)(=O)c2cc(Cl)ccc2Cl)n(C)c1=O | 4% | inactive | 
Cn1c(=O)c2c(ncn2CC(=O)c2ccc(Cl)cc2Cl)n(C)c1=O | 0% | 10% | 
